Assay results published in ChEMBL document CHEMBL1133169, “A light-inactivated antibiotic” (2000).
In brackets after ≈: the same amount, converted by molar mass.

Assays:
Type in all cases: functional
[1] = Minimum inhibitory activity towards Bacillus subtilis ATCC 33608
Procedure, shortened: (§1)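 Broth microdilution in Mueller-Hinton broth, inoculum 5 × 10^5 CFU/mL. MIC taken as the lowest antibiotic concentration preventing growth, judged by absence of turbidity after 24 h at 37 °C.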

[2] = test system: Staphylococcus aureus; experiment: Minimum inhibitory activity towards Staphylococcus aureus ATCC 25923; procedure, shortened: as §1
[3] = test system: Klebsiella pneumoniae; experiment: Minimum inhibitory activity towards Klebsiella pneumoniae ATCC 10031; procedure, shortened: as §1
[4] = test system: Enterococcus faecalis; experiment: Minimum inhibitory activity towards Enterococcus faecalis ATCC 29212; procedure, shortened: as §1

Q: What does the source list for `CC(=O)OCC1=C(C(=O)O)N2C(=O)[C@@H](NC(=O)[C@@H](Cc3ccccc3)NNC(=O)OCc3ccccc3[N+](=O)[O-])C2SC1` (some centres undefined)?
A: MIC [1]: 2 µg/mL (≈ 3.26 µM); MIC [2]: 1 µg/mL (≈ 1.63 µM); MIC [3]: 32 µg/mL (≈ 52.2 µM); MIC [4]: > 32 µg/mL
